How the values were obtained:
L1210 [1] = assay: Cytotoxicity against murine leukemia (L1210) cells was determined at 47h; assay type: functional, cell-based; details: Mus musculus, L1210, 47 h
In short: (§1)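 L1210 murine leukemia cells in early to mid log phase (under 5% trypan blue positive before the start) were grown at 37 °C in 5% CO2 in 96-well plates with increasing drug concentrations for the stated time. A methotrexate positive control was included in every trial. Viability was read by colorimetric NAD(P)H-dependent formazan production, and the IC50 was taken from this.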

L1210 [2] = assay: Cytotoxicity against murine leukemia (L1210) cells was determined at 94h; assay type: functional, cell-based; details: Mus musculus, L1210, 94 h; in short: as §1

Structure (SMILES) | IC50 (L1210 [1]) [µM] | IC50 (L1210 [2]) [µM]
NCCCNCCCCN(CCCN)CCCCNc1c2ccccc2nc2ccccc12 | 23 | 17
CCCCNc1c2ccccc2nc2ccccc12 | 2 | 2
NCCCCN(CCCN)CCCCCNc1c2ccccc2nc2ccccc12 | > 100 | > 100
NCCCN(CCCCNCc1c2ccccc2cc2ccccc12)CCCCN(CCCN)CCCCNCc1c2ccccc2cc2ccccc12 | 44 | 61
NCCCN(CCCCCNCc1c2ccccc2cc2ccccc12)CCCCN(CCCN)CCCCCNCc1c2ccccc2cc2ccccc12 | 18 | 25
NCCCN(CCCCNc1c2ccccc2nc2ccccc12)CCCCN(CCCN)CCCCNc1c2ccccc2nc2ccccc12 | 40 | 74
NCCCCN(CCCN)CCCCNc1c2ccccc2nc2ccccc12 | 75 | 55
NCCCCN(CCCN)CCCCCNCc1c2ccccc2cc2ccccc12 | 7 | 5
NCCCN(CCCCCNc1c2ccccc2nc2ccccc12)CCCCN(CCCN)CCCCCNc1c2ccccc2nc2ccccc12 | 17 | 23
NCCCNCCCCN(CCCN)CCCCNc1ccnc2cc(Cl)ccc12 | > 100 | > 100
NCCCCN(CCCN)CCCCNCc1c2ccccc2cc2ccccc12 | 13 | 6
